From article PMC6247064 (Cancer Science, 2018)

Test system: Japanese patients with advanced solid tumors
Assay: Phase 1 study: safety, tolerability, DLT and treatment-emergent adverse events
Type: in vivo, human
Outline: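 Open-label single-arm dose levels of 80 or 105 mg/m2 IV were given on day 1 of 14-day cycles, with at most 6 patients per level. Adverse events were graded by CTCAE v4.03. DLTs were related events in cycle 1 meeting predefined hematologic or nonhematologic criteria. Tolerability required a cycle 1 DLT rate <33%. Primary G-CSF prophylaxis was barred during DLT evaluation; G-CSF was allowed for treatment-emergent neutropenia and as secondary prophylaxis.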

COc1cccc(OCCCN)c1-c1cc(Nc2cnc(C#N)cn2)n[nH]1 [Prexasertib]
1 (16.7) n (%): TEAE related to study treatment: Febrile neutropenia (80 mg/m^2 N = 6, Grade 4) | TEAE related to study treatment: Thrombocytopenia (80 mg/m^2 N = 6, Grade 4) | TEAE related to study treatment: Constipation (105 mg/m^2 N = 6, Any grade) | TEAE related to study treatment: Fatigue (105 mg/m^2 N = 6, Any grade) | TEAE related to study treatment: Febrile neutropenia (105 mg/m^2 N = 6, Any grade) | TEAE related to study treatment: Headache (105 mg/m^2 N = 6, Any grade) | TEAE related to study treatment: Hypocalcemia (105 mg/m^2 N = 6, Any grade) | TEAE related to study treatment: Pyrexia (105 mg/m^2 N = 6, Any grade) | TEAE related to study treatment: Rash maculopapular (105 mg/m^2 N = 6, Any grade) | TEAE related to study treatment: Febrile neutropenia (105 mg/m^2 N = 6, Grade 3) | TEAE related to study treatment: Thrombocytopenia (105 mg/m^2 N = 6, Grade 3) | TEAE related to study treatment: Febrile neutropenia (105 mg/m^2 N = 6, Grade 3 + 4)
4 (66.7) n (%): TEAE related to study treatment: Thrombocytopenia (105 mg/m^2 N = 6, Any grade) | TEAE related to study treatment: Leukopenia (105 mg/m^2 N = 6, Grade 3)
4 patients: Patients with at least 1 AE that led to dose reduction (80 mg/m^2 group (80 to 60 mg/m^2))
0 n (%): TEAE related to study treatment: Headache (80 mg/m^2 N = 6, Grade 4) | TEAE related to study treatment: Hypocalcemia (80 mg/m^2 N = 6, Grade 4) | TEAE related to study treatment: Lung infection (80 mg/m^2 N = 6, Grade 4) | TEAE related to study treatment: Lymphocytopenia (80 mg/m^2 N = 6, Grade 4) | TEAE related to study treatment: Nausea (80 mg/m^2 N = 6, Grade 4) | TEAE related to study treatment: Pyrexia (80 mg/m^2 N = 6, Grade 4) | TEAE related to study treatment: Rash (80 mg/m^2 N = 6, Grade 4) | TEAE related to study treatment: Rash maculopapular (80 mg/m^2 N = 6, Grade 4) | TEAE related to study treatment: SVE (supraventricular extrasystoles) (80 mg/m^2 N = 6, Grade 4) | TEAE related to study treatment: Stomatitis (80 mg/m^2 N = 6, Grade 4) | TEAE related to study treatment: Anemia (105 mg/m^2 N = 6, Any grade) | TEAE related to study treatment: Atrial fibrillation (105 mg/m^2 N = 6, Any grade) | TEAE related to study treatment: ECG QT prolonged (105 mg/m^2 N = 6, Any grade) | TEAE related to study treatment: Lung infection (105 mg/m^2 N = 6, Any grade) | TEAE related to study treatment: Lymphocytopenia (105 mg/m^2 N = 6, Any grade) | TEAE related to study treatment: Nausea (105 mg/m^2 N = 6, Any grade) | TEAE related to study treatment: Rash (105 mg/m^2 N = 6, Any grade) | TEAE related to study treatment: SVE (supraventricular extrasystoles) (105 mg/m^2 N = 6, Any grade) | TEAE related to study treatment: Stomatitis (105 mg/m^2 N = 6, Any grade) | TEAE related to study treatment: Anemia (105 mg/m^2 N = 6, Grade 3) | TEAE related to study treatment: Atrial fibrillation (105 mg/m^2 N = 6, Grade 3) | TEAE related to study treatment: Constipation (105 mg/m^2 N = 6, Grade 3) | TEAE related to study treatment: ECG QT prolonged (105 mg/m^2 N = 6, Grade 3) | TEAE related to study treatment: Fatigue (105 mg/m^2 N = 6, Grade 3) | TEAE related to study treatment: Headache (105 mg/m^2 N = 6, Grade 3) | TEAE related to study treatment: Hypocalcemia (105 mg/m^2 N = 6, Grade 3) | TEAE related to study treatment: Lung infection (105 mg/m^2 N = 6, Grade 3) | TEAE related to study treatment: Lymphocytopenia (105 mg/m^2 N = 6, Grade 3) | TEAE related to study treatment: Nausea (105 mg/m^2 N = 6, Grade 3) | TEAE related to study treatment: Pyrexia (105 mg/m^2 N = 6, Grade 3) | TEAE related to study treatment: Rash (105 mg/m^2 N = 6, Grade 3) | TEAE related to study treatment: Rash maculopapular (105 mg/m^2 N = 6, Grade 3) | TEAE related to study treatment: SVE (supraventricular extrasystoles) (105 mg/m^2 N = 6, Grade 3) | TEAE related to study treatment: Stomatitis (105 mg/m^2 N = 6, Grade 3) | TEAE related to study treatment: Anemia (105 mg/m^2 N = 6, Grade 3 + 4) | TEAE related to study treatment: Atrial fibrillation (105 mg/m^2 N = 6, Grade 3 + 4) | TEAE related to study treatment: Constipation (105 mg/m^2 N = 6, Grade 3 + 4) | TEAE related to study treatment: ECG QT prolonged (105 mg/m^2 N = 6, Grade 3 + 4) | TEAE related to study treatment: Fatigue (105 mg/m^2 N = 6, Grade 3 + 4) | TEAE related to study treatment: Headache (105 mg/m^2 N = 6, Grade 3 + 4) | TEAE related to study treatment: Hypocalcemia (105 mg/m^2 N = 6, Grade 3 + 4)
5 patients: Patients with at least 1 AE that led to a dose adjustment (80 mg/m^2 group)
5 (83.3) n (%): TEAE related to study treatment: Leukopenia (105 mg/m^2 N = 6, Grade 3 + 4)
3 patients: Patients with at least 1 AE that led to a dose delay (80 mg/m^2 group)
6 (100) n (%): TEAE related to study treatment: Any (105 mg/m^2 N = 6, Any grade) | TEAE related to study treatment: Leukopenia (105 mg/m^2 N = 6, Any grade) | TEAE related to study treatment: Neutropenia (105 mg/m^2 N = 6, Any grade) | TEAE related to study treatment: Any (105 mg/m^2 N = 6, Grade 3 + 4)
3 (50.0) n (%): TEAE related to study treatment: Leukopenia (80 mg/m^2 N = 6, Grade 4) | TEAE related to study treatment: Neutropenia (80 mg/m^2 N = 6, Grade 4) | TEAE related to study treatment: Any (105 mg/m^2 N = 6, Grade 3) | TEAE related to study treatment: Neutropenia (105 mg/m^2 N = 6, Grade 3)
